Data as given in ChEMBL document CHEMBL1150817, “Annomolin and annocherimolin, new cytotoxic annonaceous acetogenins from Annona cherimolia seeds” (J Nat Prod, 2001).
In brackets after ≈: the same amount, converted by molar mass.

Legend:
[1] = test system: A549; test: Cytotoxicity against human A549 cells after 7 days by MTT assay; assay type: functional; conditions: A549, 168 h, read-out: ED50 (the source's name)
Method in brief: (§1)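 Seven-day in vitro MTT assay run at the Purdue Cancer Center cell culture laboratory under standard protocols. Cell lines were A-549 lung carcinoma, MCF-7 breast carcinoma, HT-29 colon adenocarcinoma, A-498 kidney carcinoma, PC-3 prostate adenocarcinoma and MIA PaCa-2 pancreatic carcinoma. Adriamycin served as the positive control.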

[2] = test system: PC-3; test: Cytotoxicity against human PC3 cells after 7 days by MTT assay; assay type: functional; conditions: for EC50: Homo sapiens, PC-3, 168 h, read-out: ED50 (the source's name); method in brief: as §1
[3] = test system: HT-29; test: Cytotoxicity against human HT-29 cells after 7 days by MTT assay; assay type: functional; method in brief: as §1
[4] = Toxicity to Artemia salina; assay type: organism-based; conditions: in vivo
Method in brief: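 Brine shrimp lethality test (BST) on larvae, run routinely on extracts, fractions and isolated compounds during activity-directed fractionation.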

[5] = test system: A498; test: Cytotoxicity against human A498 cells after 7 days by MTT assay; assay type: functional; conditions: for EC50: Homo sapiens, A498, 168 h, read-out: ED50 (the source's name); method in brief: as §1
[6] = test system: MIA PaCa-2; test: Cytotoxicity against human MIAPaCa2 cells after 7 days by MTT assay; assay type: functional; conditions: for EC50: Homo sapiens, MIA PaCa-2, 168 h, read-out: ED50 (the source's name); method in brief: as §1
[7] = test system: MCF7; test: Cytotoxicity against human MCF7 cells after 7 days by MTT assay; assay type: functional; method in brief: as §1

CCCCCCCCCCCC/C=C\CC[C@@H](O)[C@H]1CC[C@H]([C@H](O)CCCC(O)CCCC[C@@H](O)CC2=C[C@H](C)OC2=O)O1 (stereo not given in full) [ANNOCHERIMOLIN]
EC50 [1]: 1.56 µg/mL (≈ 2.5 µM) | EC50 [2]: 1.02 µg/mL (≈ 1.64 µM) | ED50 [3]: 2.49 ×10⁻⁶ ug/ml | LC50 [4]: 0.0058 µg/mL (≈ 0.00931 µM) | EC50 [5]: 0.153 µg/mL (≈ 0.246 µM) | ED50 [6]: 1.2 ×10⁻⁵ ug/ml | ED50 [7]: 4.06 ×10⁻⁶ ug/ml

CCCCCCCCCCCCCC[C@H](O)[C@@H]1CC[C@@H](CCCCC[C@@H](O)[C@H](O)CC[C@@H](O)CC2=C[C@H](C)OC2=O)O1 [ANNOMOLIN]
EC50 [1]: 2.37 µg/mL (≈ 3.97 µM) | ED50 [2]: 5.39 ×10⁻⁶ ug/ml | ED50 [3]: 8.92 ×10⁻⁵ ug/ml | LC50 [4]: 0.0094 µg/mL (≈ 0.0157 µM) | ED50 [5]: 6.88 ×10⁻⁴ ug/ml | EC50 [6]: 2.18 µg/mL (≈ 3.65 µM) | ED50 [7]: 1.15 ×10⁻⁴ ug/ml

COc1cccc2c1C(=O)c1c(O)c3c(c(O)c1C2=O)C[C@@](O)(C(=O)CO)C[C@@H]3O[C@H]1C[C@H](N)[C@H](O)[C@H](C)O1 [DOXORUBICIN]
EC50 [1]: 0.00113 µg/mL (≈ 0.00208 µM) | EC50 [2]: 0.0502 µg/mL (≈ 0.0924 µM) | EC50 ([3]; Homo sapiens, HT-29, 168 h, read-out: ED50 (the source's name)): 0.0128 µg/mL (≈ 0.0235 µM) | EC50 [5]: 0.00226 µg/mL (≈ 0.00416 µM) | EC50 [6]: 0.00262 µg/mL (≈ 0.00482 µM) | EC50 ([7]; Homo sapiens, MCF7, 168 h, read-out: ED50 (the source's name)): 0.0182 µg/mL (≈ 0.0335 µM)
